Assay results taken from ChEMBL document CHEMBL1153308 (Bioorg Med Chem Lett, 2009).

What was measured:
[1] = Inhibition of HCV RNA dependent RNA polymerase; design: species or system Hepacivirus hominis
[2] = target: T1, Replicase polyprotein 1ab (Severe acute respiratory syndrome-related coronavirus, UniProt P0C6X7); test: Inhibition of ATPase activity of SCV helicase assessed as phosphate release by colorimetric assay
Summary of the method: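 Purified SCV NTPase/helicase (400 nM in 50 mM Tris/HCl pH 6.6) preincubated with compounds for 5 min at rt. Stopped with malachite green/molybdate reagent in 1 M HCl. A620 read after 5 min, with phosphate from a standard curve.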

[3] = target: T1, Replicase polyprotein 1ab; test: Inhibition of SCV helicase assessed as duplex-DNA unwinding by FRET based assay
Summary of the method: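 Substrate was 25-bp dsDNA with a 20-dT 5′-overhang. SCV helicase (150 nM in 20 mM HEPES pH 7.4) preincubated with compounds for 5 min at rt. Started with 5X reaction solution (5 mM MgCl2, 45 mM ATP, 25 mM DTT, 100 nM dsDNA substrate as 5X concentrations), then 2 min at 37 °C. Stopped with EDTA plus unmodified trap oligomer, with FRET read-out.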

Compound: O=C(O)/C(O)=C/C(=O)c1cccc(NCc2ccccc2)c1
- IC50 [1]: 0.96 µM
- IC50 [2]: > 50 µM
- IC50 [3]: 5.4 µM

Compound: O=C(O)/C(O)=C/C(=O)c1ccc(OCc2ccccc2)cc1
- IC50 [1]: 0.96 µM
- IC50 [2]: 41.3 µM
- IC50 [3]: 39.9 µM

Compound: O=C(O)/C(O)=C/C(=O)c1ccc(OCc2ccc(Cl)cc2)cc1
- IC50 [1]: 0.96 µM
- IC50 [2]: > 50 µM
- IC50 [3]: > 50 µM

Compound: O=C(O)/C(O)=C/C(=O)c1cccc(OCc2ccccc2)c1
- IC50 [1]: 0.96 µM
- IC50 [2]: > 50 µM
- IC50 [3]: > 50 µM

Compound: O=C(O)/C(O)=C/C(=O)c1cccc(OCc2ccc(Cl)cc2)c1
- IC50 [1]: 0.96 µM
- IC50 [2]: 24.4 µM
- IC50 [3]: 13.6 µM

Compound: O=C(O)/C(O)=C/C(=O)c1ccccc1OCc1ccc(Cl)cc1
- IC50 [1]: 0.96 µM
- IC50 [2]: > 50 µM
- IC50 [3]: 28.7 µM

Compound: O=C(O)/C(O)=C/C(=O)c1ccccc1OCc1ccccc1
- IC50 [1]: 0.96 µM
- IC50 [2]: > 50 µM
- IC50 [3]: > 50 µM

Compound: O=C(O)/C(O)=C/C(=O)c1cccc(NCc2ccc(Cl)cc2)c1
- IC50 [1]: 0.96 µM
- IC50 [2]: > 50 µM
- IC50 [3]: 11 µM
